Data taken from ChEMBL document CHEMBL3808325, “Discovery and Optimization of Macrocyclic Quinoxaline-pyrrolo-dihydropiperidinones as Potent Pim-1/2 Kinase Inhibitors” (ACS Med Chem Lett, 2016).
Converted amounts (≈) assume the structure as drawn.

Key:
[1] = Oral bioavailability in Sprague-Dawley rat at 5 mg/kg; assay type: ADME, organism-based; details: in vivo
Summary of the method: (§1)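 Pharmacokinetics in male Sprague–Dawley rats. Clearance also expressed as a percentage of liver blood flow. Oral bioavailability determined.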

[2] = molecular target: Casein kinase I isoform delta (Homo sapiens) (UniProt P48730); assay: Inhibition of full-length human CSNK1D expressed in bacterial system assessed as remaining enzyme activity at 1 uM by KINOMEscan assay
Chain of Casein kinase I isoform delta (Homo sapiens) (P48730 whole entry, looked up, canonical isoform): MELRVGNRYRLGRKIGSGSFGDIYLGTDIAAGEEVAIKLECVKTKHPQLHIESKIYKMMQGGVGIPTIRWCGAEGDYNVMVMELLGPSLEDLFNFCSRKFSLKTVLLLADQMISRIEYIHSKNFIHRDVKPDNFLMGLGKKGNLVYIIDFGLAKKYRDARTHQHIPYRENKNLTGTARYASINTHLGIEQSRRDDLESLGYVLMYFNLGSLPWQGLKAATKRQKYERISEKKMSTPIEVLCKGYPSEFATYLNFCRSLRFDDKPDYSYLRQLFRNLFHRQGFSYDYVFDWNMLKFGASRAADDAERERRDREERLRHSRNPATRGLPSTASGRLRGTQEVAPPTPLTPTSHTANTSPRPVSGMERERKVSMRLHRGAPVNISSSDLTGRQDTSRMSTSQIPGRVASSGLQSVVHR
Summary of the method: (§2)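 scanMAX KINOMEscan panel of 392 nonmutant kinases, compound tested at 1 μM. Result expressed as percent of control (POC). S(10) and S(1) scores are the fraction of kinases with POC below 10% and below 1%.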

Plasma = assay: Free plasma concentration in SCID-beige mouse at 5 uM by LC/MS analysis; assay type: ADME, cell-free
[3] = molecular target: Dual specificity protein kinase CLK1 (Homo sapiens) (UniProt P49759); assay: Inhibition of human CLK1 assessed as remaining enzyme activity at 1 uM by KINOMEscan assay; summary of the method: as §2
Chain of Dual specificity protein kinase CLK1 (Homo sapiens) (P49759 whole entry, looked up): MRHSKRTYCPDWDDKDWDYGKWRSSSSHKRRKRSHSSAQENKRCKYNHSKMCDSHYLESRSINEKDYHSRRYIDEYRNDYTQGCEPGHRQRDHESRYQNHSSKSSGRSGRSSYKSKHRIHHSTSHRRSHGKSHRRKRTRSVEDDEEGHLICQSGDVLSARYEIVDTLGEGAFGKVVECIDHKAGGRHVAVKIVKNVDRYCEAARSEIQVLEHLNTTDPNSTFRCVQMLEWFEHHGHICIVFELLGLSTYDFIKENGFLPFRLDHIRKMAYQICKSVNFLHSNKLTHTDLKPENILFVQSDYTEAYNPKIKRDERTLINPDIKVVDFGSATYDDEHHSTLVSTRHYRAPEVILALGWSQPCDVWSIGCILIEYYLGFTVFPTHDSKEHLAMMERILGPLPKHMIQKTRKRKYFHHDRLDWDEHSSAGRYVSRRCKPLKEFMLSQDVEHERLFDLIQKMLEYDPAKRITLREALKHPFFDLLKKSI

KMS-12-BM = assay: Antitumor activity against human KMS-12-BM cells xenografted in orally dosed SCID-beige mouse administered as qd relative to vehicle control; assay type: functional, organism-based
Summary of the method: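 Mouse KMS-12-BM xenograft efficacy study running 16 days. Oral dosing once daily at 10, 25, 50 or 100 mg/kg. Tumor volume compared with vehicle-treated controls.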

Mus musculus [4] = assay: In vivo inhibition of Pim1/2-mediated BAD protein phosphorylation at Ser-112 in human KMS-12-BM cells xenografted in SCID-beige mouse assessed as pBAD level at 100 mg/kg, po administered as single dose measured after 6 hrs by meso scale discovery assay; assay type: functional; design: scale not given: the % may be the effect or the level left
Summary of the method: (§3)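 KMS-12-BM xenograft mice given a single oral dose of 25, 50 or 100 mg/kg. Tumor Ser-112 pBAD measured at time points through 16 h postdose. EC50 obtained by fitting all individual total plasma concentration–pBAD response data. Unbound value derived from mouse plasma fraction unbound.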

[5] = molecular target: Casein kinase I isoform gamma-2 (Homo sapiens) (UniProt P78368); assay: Inhibition of full-length human CSNK1G2 expressed in bacterial system assessed as remaining enzyme activity at 1 uM by KINOMEscan assay; summary of the method: as §2
Chain of Casein kinase I isoform gamma-2 (Homo sapiens) (P78368 whole entry, looked up, canonical isoform): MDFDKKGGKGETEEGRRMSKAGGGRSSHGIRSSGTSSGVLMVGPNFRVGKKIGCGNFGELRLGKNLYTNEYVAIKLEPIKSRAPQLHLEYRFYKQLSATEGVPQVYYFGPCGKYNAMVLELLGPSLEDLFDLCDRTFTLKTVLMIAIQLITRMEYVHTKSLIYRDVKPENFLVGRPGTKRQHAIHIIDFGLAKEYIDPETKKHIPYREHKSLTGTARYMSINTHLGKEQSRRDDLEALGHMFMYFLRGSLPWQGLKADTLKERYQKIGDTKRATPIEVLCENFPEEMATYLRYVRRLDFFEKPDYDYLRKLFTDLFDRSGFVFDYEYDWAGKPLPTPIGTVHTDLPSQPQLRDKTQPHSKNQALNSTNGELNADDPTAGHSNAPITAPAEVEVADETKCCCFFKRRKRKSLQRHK

[6] = Equilibrium solubility of compound in PBS by HPLC analysis; assay type: physicochemical
Mus musculus [7] = assay: In vivo inhibition of Pim1/2-mediated BAD protein phosphorylation at Ser-112 in human KMS-12-BM cells xenografted in SCID-beige mouse assessed as pBAD level at 25 mg/kg, po administered as single dose measured after 16 hrs by meso scale discovery assay; assay type: functional; design: scale not given: the % may be the effect or the level left; summary of the method: as §3
Rattus norvegicus = assay: Clearance in Sprague-Dawley rat at 2 mg/kg, iv relative to hepatic blood flow; assay type: ADME, organism-based, Liver; details: in vivo; summary of the method: as §1
[8] = molecular target: Casein kinase II subunit alpha (Homo sapiens) (UniProt P68400); assay: Inhibition of full-length human CSNK2A1 expressed in mammalian system assessed as remaining enzyme activity at 1 uM by KINOMEscan assay; summary of the method: as §2
Chain of Casein kinase II subunit alpha (Homo sapiens) (P68400 whole entry, looked up): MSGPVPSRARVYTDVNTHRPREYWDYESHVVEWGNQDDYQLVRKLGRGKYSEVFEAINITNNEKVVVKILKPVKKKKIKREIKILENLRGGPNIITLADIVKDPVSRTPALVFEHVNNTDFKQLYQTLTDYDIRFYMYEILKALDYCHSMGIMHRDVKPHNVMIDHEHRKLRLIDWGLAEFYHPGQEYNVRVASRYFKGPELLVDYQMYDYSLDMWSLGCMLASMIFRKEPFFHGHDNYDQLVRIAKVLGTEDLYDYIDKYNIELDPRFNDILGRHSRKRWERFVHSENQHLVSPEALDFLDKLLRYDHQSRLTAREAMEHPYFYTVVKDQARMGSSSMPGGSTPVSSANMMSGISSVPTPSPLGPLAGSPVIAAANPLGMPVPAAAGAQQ

[9] = Half life in Sprague-Dawley rat at 2 mg/kg, iv; assay type: ADME, organism-based; details: in vivo; summary of the method: as §1
[10] = molecular target: Serine/threonine-protein kinase pim-3 (Homo sapiens) (UniProt Q86V86); assay: Inhibition of human PIM3 assessed as remaining enzyme activity at 1 uM by KINOMEscan assay
Summary of the method: (§4)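 Profiled at 1 μM compound across a scanMAX KINOMEscan panel of 392 nonmutant kinases. Activity is reported as percent-of-control (POC). Panel-wide S(10) and S(1) selectivity scores are the fraction of kinases with POC below 10% and below 1%.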

[11] = Apparent permeability in pig LLC-PK1 cells at 5 uM; assay type: ADME, cell-based, Sus scrofa
Mus musculus [12] = assay: In vivo inhibition of Pim1/2-mediated BAD protein phosphorylation at Ser-112 in human KMS-12-BM cells xenografted in SCID-beige mouse measured after 6 to 16 hrs by meso scale discovery assay; assay type: functional, organism-based; summary of the method: as §3
Mus musculus [13] = assay: In vivo inhibition of Pim1/2-mediated BAD protein phosphorylation at Ser-112 in human KMS-12-BM cells xenografted in SCID-beige mouse assessed as pBAD level at 50 mg/kg, po administered as single dose measured after 16 hrs by meso scale discovery assay; assay type: functional; design: scale not given: the % may be the effect or the level left; summary of the method: as §3
Mus musculus [14] = assay: In vivo inhibition of Pim1/2-mediated BAD protein phosphorylation at Ser-112 in human KMS-12-BM cells xenografted in SCID-beige mouse assessed as pBAD level at 100 mg/kg, po administered as single dose measured after 16 hrs by meso scale discovery assay; assay type: functional; design: scale not given: the % may be the effect or the level left; summary of the method: as §3
[15] = molecular target: Serine/threonine-protein kinase PIM (Homo sapiens, UniProt P11309+Q9P1W9+Q86V86); assay: Inhibition of Pim1/2 in human KMS-12-BM cells assessed as phosphorylation of full-length BAD protein at Ser-112 incubated for 110 mins by flow cytometric analysis in presence of 20% FBS; assay type: cell-based
Summary of the method: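 Cell assay in KMS-12-BM, a multiple myeloma line with relatively high endogenous Pim-1/2. Pim-dependent phosphorylation of full-length endogenous BAD at Ser-112 measured.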

Mus musculus [16] = assay: Toxicity in human KMS-12-BM cells xenografted SCID-beige mouse assessed as drug tolerability at 10 to 100 mg/kg, po qd; assay type: organism-based; details: in vivo
Summary of the method: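 Tolerability followed in KMS-12-BM xenograft mice given oral doses once daily at 10, 25, 50 or 100 mg/kg over a 16-day efficacy study. Body weight monitored throughout.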

[17] = molecular target: Serine/threonine-protein kinase pim-1 (Homo sapiens, UniProt P11309); assay: Inhibition of human PIM1 assessed as remaining enzyme activity at 1 uM by KINOMEscan assay; summary of the method: as §4
Chain of Serine/threonine-protein kinase pim-1 (P11309 whole entry, looked up): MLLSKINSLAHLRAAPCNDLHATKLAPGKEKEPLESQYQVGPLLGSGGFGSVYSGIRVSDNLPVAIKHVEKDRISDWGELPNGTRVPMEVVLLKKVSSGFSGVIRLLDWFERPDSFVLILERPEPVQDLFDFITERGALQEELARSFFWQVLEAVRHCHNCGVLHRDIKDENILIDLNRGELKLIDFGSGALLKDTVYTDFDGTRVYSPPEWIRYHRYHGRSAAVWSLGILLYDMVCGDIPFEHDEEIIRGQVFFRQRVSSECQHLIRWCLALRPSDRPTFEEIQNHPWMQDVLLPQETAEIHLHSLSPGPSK

[18] = molecular target: Casein kinase II subunit alpha (Homo sapiens) (UniProt P68400); assay: Inhibition of full-length human CSNK2A2 expressed in mammalian system assessed as remaining enzyme activity at 1 uM by KINOMEscan assay; summary of the method: as §2
[19] = molecular target: Mitogen-activated protein kinase kinase kinase 19 (Homo sapiens) (UniProt Q56UN5); assay: Inhibition of human YSK4 assessed as remaining enzyme activity at 1 uM by KINOMEscan assay; summary of the method: as §2
[20] = molecular target: Casein kinase I isoform epsilon (Homo sapiens) (UniProt P49674); assay: Inhibition of full-length human CSNK1E expressed in bacterial system assessed as remaining enzyme activity at 1 uM by KINOMEscan assay; summary of the method: as §2
Chain of Casein kinase I isoform epsilon (Homo sapiens) (P49674 whole entry, looked up, canonical isoform): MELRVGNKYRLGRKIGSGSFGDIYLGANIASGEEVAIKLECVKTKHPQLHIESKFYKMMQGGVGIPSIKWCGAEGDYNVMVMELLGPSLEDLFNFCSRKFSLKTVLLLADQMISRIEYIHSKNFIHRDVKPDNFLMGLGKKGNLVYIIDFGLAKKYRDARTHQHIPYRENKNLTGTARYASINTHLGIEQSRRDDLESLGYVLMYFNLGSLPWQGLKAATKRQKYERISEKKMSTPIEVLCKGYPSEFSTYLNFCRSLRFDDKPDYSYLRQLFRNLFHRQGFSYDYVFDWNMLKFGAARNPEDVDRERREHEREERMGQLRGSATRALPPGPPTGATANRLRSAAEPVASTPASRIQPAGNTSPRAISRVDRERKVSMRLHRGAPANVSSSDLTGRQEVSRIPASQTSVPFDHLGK

[21] = molecular target: Dual specificity tyrosine-phosphorylation-regulated kinase 1B (Homo sapiens) (UniProt Q9Y463); assay: Inhibition of human DYRK1B assessed as remaining enzyme activity at 1 uM by KINOMEscan assay; summary of the method: as §2
Chain of Dual specificity tyrosine-phosphorylation-regulated kinase 1B (Homo sapiens) (Q9Y463 whole entry, looked up, canonical isoform): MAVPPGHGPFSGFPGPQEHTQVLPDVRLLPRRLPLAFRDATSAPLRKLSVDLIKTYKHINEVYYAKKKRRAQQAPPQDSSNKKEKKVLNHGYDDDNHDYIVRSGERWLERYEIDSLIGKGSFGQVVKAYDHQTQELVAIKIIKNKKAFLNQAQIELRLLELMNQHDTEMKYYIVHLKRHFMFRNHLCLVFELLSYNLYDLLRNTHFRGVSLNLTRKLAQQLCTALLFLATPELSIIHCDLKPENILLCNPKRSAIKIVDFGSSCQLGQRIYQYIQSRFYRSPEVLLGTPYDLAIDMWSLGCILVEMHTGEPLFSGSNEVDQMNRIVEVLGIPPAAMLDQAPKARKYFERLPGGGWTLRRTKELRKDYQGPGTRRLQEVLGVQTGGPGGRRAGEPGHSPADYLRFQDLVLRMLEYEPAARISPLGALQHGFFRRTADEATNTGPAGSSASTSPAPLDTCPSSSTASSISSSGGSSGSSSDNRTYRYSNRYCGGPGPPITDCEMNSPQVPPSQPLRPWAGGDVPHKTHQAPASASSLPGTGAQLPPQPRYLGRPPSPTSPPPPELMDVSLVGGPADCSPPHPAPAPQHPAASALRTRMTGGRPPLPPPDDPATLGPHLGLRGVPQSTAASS

[22] = molecular target: Casein kinase I isoform alpha-like (Homo sapiens) (UniProt Q8N752); assay: Inhibition of full-length human CSNK1A1L expressed in bacterial system assessed as remaining enzyme activity at 1 uM by KINOMEscan assay; summary of the method: as §2
Chain of Casein kinase I isoform alpha-like (Homo sapiens) (Q8N752 whole entry, canonical isoform): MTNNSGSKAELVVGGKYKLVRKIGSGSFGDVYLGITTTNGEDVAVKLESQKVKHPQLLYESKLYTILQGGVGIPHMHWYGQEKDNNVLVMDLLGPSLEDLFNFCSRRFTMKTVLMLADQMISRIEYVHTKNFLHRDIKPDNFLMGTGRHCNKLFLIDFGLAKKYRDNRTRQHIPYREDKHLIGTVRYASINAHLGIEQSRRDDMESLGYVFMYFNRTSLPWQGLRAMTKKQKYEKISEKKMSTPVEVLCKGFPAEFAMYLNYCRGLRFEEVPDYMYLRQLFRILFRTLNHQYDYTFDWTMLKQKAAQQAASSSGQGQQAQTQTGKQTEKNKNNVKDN

Mus musculus [23] = assay: In vivo inhibition of Pim1/2-mediated BAD protein phosphorylation at Ser-112 in human KMS-12-BM cells xenografted in SCID-beige mouse assessed as pBAD level at 25 mg/kg, po administered as single dose measured after 6 hrs by meso scale discovery assay; assay type: functional; design: scale not given: the % may be the effect or the level left; summary of the method: as §3
[24] = Fraction unbound in SCID-beige mouse plasma at 5 uM by LC/MS analysis; assay type: ADME, cell-free
[25] = Clearance in Sprague-Dawley rat at 2 mg/kg, iv; assay type: ADME, organism-based; details: in vivo; summary of the method: as §1
[26] = molecular target: Homeodomain-interacting protein kinase 3 (Homo sapiens) (UniProt Q9H422); assay: Inhibition of human HIPK3 assessed as remaining enzyme activity at 1 uM by KINOMEscan assay; summary of the method: as §2
Chain of Homeodomain-interacting protein kinase 3 (Homo sapiens) (Q9H422 whole entry, looked up): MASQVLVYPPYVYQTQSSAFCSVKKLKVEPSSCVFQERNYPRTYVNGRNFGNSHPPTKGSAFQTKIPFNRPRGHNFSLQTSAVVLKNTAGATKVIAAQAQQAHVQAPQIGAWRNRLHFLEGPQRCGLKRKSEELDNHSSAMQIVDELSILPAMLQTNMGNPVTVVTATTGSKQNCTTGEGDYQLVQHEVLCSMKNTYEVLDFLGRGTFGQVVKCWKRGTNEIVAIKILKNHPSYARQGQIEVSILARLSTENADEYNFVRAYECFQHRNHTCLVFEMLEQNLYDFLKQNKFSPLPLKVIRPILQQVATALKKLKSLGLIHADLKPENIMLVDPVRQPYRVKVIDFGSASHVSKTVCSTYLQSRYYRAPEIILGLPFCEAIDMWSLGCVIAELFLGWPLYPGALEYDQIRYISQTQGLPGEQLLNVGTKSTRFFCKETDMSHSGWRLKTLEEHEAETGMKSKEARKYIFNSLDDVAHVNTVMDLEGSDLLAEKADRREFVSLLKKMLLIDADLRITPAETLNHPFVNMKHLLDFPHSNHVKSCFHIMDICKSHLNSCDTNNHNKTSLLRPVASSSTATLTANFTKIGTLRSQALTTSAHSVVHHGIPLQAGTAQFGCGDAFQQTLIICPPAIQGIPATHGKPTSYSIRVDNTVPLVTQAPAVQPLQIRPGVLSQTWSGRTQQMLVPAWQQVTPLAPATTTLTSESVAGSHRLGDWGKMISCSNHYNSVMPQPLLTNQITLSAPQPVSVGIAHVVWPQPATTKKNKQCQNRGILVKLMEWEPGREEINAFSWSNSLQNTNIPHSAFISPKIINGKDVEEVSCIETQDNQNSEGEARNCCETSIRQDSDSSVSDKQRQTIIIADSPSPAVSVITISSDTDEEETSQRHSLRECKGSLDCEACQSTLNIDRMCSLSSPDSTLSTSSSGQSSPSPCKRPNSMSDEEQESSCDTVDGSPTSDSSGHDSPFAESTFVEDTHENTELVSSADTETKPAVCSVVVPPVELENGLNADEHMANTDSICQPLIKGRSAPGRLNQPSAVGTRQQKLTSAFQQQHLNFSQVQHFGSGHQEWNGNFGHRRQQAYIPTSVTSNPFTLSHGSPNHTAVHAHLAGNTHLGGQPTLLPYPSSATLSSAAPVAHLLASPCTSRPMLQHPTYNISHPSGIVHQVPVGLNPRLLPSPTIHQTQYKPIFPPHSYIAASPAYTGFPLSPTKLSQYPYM

Cc1nc2cccc3c2nc1N[C@H](C)/C=C\C[C@H]1CNC(=O)c2cc-3[nH]c21
bioavailability [1]: 48%
Activity [2]: < 10%
Cp(f) (Plasma): 30 nM
Activity [3]: < 10%
TGI (KMS-12-BM): Dose-dependent effect
Activity (Mus musculus [4]): 66%
Activity [5]: < 10%
solubility thermodynamic [6]: 40 µM (≈ 14.4 µg/mL)
Activity (Mus musculus [7]): 0%
CL (Rattus norvegicus): 14%
Activity [8]: < 10%
half-life [9]: 4 h
Activity [10]: < 10%
Papp at 5 µM [11]: 29 ×10⁻⁶ cm/s
Activity (Mus musculus [12]): Dose-dependent effect
EC50 (Mus musculus [12]): 3.6 µM
Activity (Mus musculus [13]): 8%
Activity (Mus musculus [14]): 53%
IC50 [15]: 0.025 µM
Activity (Mus musculus [16]): Non-toxic
Activity [17]: < 10%
Activity [18]: < 10%
Activity [19]: < 10%
Activity [20]: < 10%
Activity [21]: < 10%
Activity [22]: < 10%
Activity (Mus musculus [23]): 35%
fraction unbound at 5 µM [24]: 0.0084
clearance [25]: 7.83 mL/min/kg
Activity [26]: < 10%
